Reference: ChEMBL document CHEMBL2390920, “8-Benzamidochromen-4-one-2-carboxylic acids: potent and selective agonists for the orphan G protein-coupled receptor GPR35” (J Med Chem, 2013)

Columns and labels:
[1] = target: T1, G-protein coupled receptor 55 (Homo sapiens, UniProt Q9Y2T6); assay: Antagonist activity at human GPR55 expressed in CHO cells assessed as inhibition of lysophosphotidylinositol-induced beta-arrestin recruitment at 10 uM preincubated for 30 mins followed by lysophosphotidylinositol induction by beta-galactosidase reporter gene assay relative to control; assay type: functional, cell-based
T1 sequence (Q9Y2T6 whole entry): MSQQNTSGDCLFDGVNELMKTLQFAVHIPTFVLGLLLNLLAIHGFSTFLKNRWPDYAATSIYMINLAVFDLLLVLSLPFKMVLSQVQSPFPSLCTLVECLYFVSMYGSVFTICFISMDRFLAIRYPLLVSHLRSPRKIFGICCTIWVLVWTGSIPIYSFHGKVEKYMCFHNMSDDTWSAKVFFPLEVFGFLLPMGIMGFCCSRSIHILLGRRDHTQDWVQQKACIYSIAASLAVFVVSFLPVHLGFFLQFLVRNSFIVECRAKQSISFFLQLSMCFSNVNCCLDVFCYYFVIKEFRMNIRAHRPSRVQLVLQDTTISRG
In short: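 Human GPR55 PathHunter CHO cells were preincubated 30 min with compound, then stimulated with LPI (final 1 µM). After 90 min, detection reagent was added and luminescence read 60 min later. Screening was at 10 µM; full concentration-inhibition curves were run for selected compounds to give IC50.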

[2] = target: T2, G-protein coupled receptor 35 (Homo sapiens, UniProt Q9HC97); assay: Agonist activity at human GPR35 expressed in CHO cells assessed as induction of beta-arrestin recruitment after 90 mins by beta-galactosidase reporter gene assay; assay type: cell-based
T2 sequence (Q9HC97 whole entry, the tested form may be a part): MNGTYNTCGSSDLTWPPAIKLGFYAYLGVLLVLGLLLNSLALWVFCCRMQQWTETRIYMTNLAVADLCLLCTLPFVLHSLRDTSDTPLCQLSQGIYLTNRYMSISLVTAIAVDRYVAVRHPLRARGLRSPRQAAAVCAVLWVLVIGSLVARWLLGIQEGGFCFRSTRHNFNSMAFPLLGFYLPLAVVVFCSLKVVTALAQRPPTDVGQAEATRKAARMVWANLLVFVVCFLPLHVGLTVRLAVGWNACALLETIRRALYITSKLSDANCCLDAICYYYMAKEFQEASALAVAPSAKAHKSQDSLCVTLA
In short: (§1)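 PathHunter enzyme-fragment complementation in CHO cells stably expressing β-arrestin-EA and tagged human GPR35, seeded at 20000 cells/well the day before. DMSO dilutions were further diluted 1:10 (final DMSO ≤1%). Cells were incubated 90 min, then detection reagent was added and luminescence read after 60 min.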

[3] = target: G protein-coupled receptor GPR35 (Rattus norvegicus) (UniProt Q33BM1); assay: Agonist activity at rat GPR35 expressed in CHO cells assessed as induction of beta-arrestin recruitment at 10 uM after 90 mins by beta-galactosidase reporter gene assay; assay type: cell-based
Sequence of G protein-coupled receptor GPR35 (Rattus norvegicus) (Q33BM1 as listed by the source): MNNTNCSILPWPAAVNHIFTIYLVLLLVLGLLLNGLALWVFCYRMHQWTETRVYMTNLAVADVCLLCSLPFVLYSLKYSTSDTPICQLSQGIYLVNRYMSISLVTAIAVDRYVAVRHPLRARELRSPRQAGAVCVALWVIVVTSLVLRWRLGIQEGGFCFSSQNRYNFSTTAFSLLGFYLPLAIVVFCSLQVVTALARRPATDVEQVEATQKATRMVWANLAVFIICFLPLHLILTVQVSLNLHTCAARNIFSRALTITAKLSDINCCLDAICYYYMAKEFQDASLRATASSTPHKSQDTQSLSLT
In short: (§2)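 Rat GPR35 expressed by transfecting a parental CHO β-arrestin-EA line; cells seeded at 20000/well the day before. Compounds (final DMSO ≤1%) were incubated 90 min, followed by detection reagent and a luminescence read after 60 min.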

[4] = target: G-protein coupled receptor 35 (Mus musculus) (UniProt Q9ES90); assay: Agonist activity at mouse GPR35 expressed in CHO cells assessed as induction of beta-arrestin recruitment at 10 uM after 90 mins by beta-galactosidase reporter gene assay; assay type: cell-based
Sequence of G-protein coupled receptor 35 (Mus musculus) (Q9ES90 whole entry): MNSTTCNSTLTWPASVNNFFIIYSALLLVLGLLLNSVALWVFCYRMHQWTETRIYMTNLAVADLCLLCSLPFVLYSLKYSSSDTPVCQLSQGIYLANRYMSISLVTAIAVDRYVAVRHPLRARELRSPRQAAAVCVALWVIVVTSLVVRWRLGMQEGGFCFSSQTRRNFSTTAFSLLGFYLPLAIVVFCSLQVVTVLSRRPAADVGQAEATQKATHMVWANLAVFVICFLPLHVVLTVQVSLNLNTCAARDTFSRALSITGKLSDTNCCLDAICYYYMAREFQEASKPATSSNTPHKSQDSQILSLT
In short: (§3)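 Mouse GPR35 introduced by transfection into a CHO β-arrestin-EA line; 20000 cells/well plated the day prior. After 90 min of compound exposure (final DMSO ≤1%), detection reagent was added and luminescence read after 60 min.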

[5] = target: T1, G-protein coupled receptor 55; assay: Agonist activity at human GPR55 expressed in CHO cells assessed as induction of beta-arrestin recruitment at 10 uM after 90 mins by beta-galactosidase reporter gene assay relative to lysophosphotidylinositol; assay type: functional, cell-based
In short: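 Human GPR55 PathHunter CHO cells, 20000 cells/well seeded the day before, received test compound at 10 µM (final DMSO ≤1%) for 90 min. Detection reagent was then added and luminescence read after 60 min. Signal was normalized to that of 1 µM LPI.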

[6] = target: T2, G-protein coupled receptor 35; assay: Agonist activity at human GPR35 expressed in CHO cells assessed as induction of beta-arrestin recruitment at 10 uM after 90 mins by beta-galactosidase reporter gene assay relative to zaprinast; assay type: cell-based; in short: as §1
[7] = target: T2, G-protein coupled receptor 35; assay: Agonist activity at human GPR35b expressed in CHO cells assessed as induction of beta-arrestin recruitment at 10 uM after 90 mins by beta-galactosidase reporter gene assay relative to zaprinast; assay type: cell-based
In short: (§4)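 CHO β-arrestin-EA parental line transfected with human GPR35b, seeded at 20000 cells/well the day before. Compounds in DMSO were diluted 1:10 in medium or PBS (final DMSO ≤1%). After 90 min of incubation, detection reagent was added and luminescence measured 60 min later. Screening was at 10 µM.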

[8] = target: G protein-coupled receptor GPR35 (Rattus norvegicus) (UniProt Q33BM1); assay: Agonist activity at rat GPR35 expressed in CHO cells assessed as induction of beta-arrestin recruitment at 10 uM after 90 mins by beta-galactosidase reporter gene assay relative to zaprinast; assay type: cell-based; in short: as §2
[9] = target: G protein-coupled receptor GPR35 (Rattus norvegicus, UniProt Q33BM1); assay: Agonist activity at rat GPR35 expressed in CHO cells assessed as induction of beta-arrestin recruitment after 90 mins by beta-galactosidase reporter gene assay; assay type: cell-based; in short: as §2
Sequence of G protein-coupled receptor GPR35 (Q33BM1 whole entry): as the sequence (Q33BM1 as listed by the source) above

[10] = target: T2, G-protein coupled receptor 35; assay: Agonist activity at human GPR35b expressed in CHO cells assessed as induction of beta-arrestin recruitment after 90 mins by beta-galactosidase reporter gene assay; assay type: cell-based; in short: as §4
[11] = target: G-protein coupled receptor 35 (Mus musculus, UniProt Q9ES90); assay: Agonist activity at mouse GPR35 expressed in CHO cells assessed as induction of beta-arrestin recruitment after 90 mins by beta-galactosidase reporter gene assay; assay type: cell-based; in short: as §3
Sequence of G-protein coupled receptor 35 (Mus musculus, UniProt Q9ES90) (Q9ES90 whole entry): as the sequence (Q9ES90 whole entry) above

Compound | inhibition [1] | EC50 [2] | Activity [3] | Activity [4] | Activity [5] | Emax [6] | Emax [7] | Emax [8] | EC50 [9] | EC50 [10] | EC50 [11]
Cc1ccc(C(=O)Nc2cccc3c(=O)cc(C(=O)O)oc23)cc1 | 16% | 1380 nM | 43% | 43% | 6% | 104% |  |  |  |  | 
O=C(O)c1cc(=O)c2cc(F)cc(NC(=O)c3cccc(Cl)c3Cl)c2o1 | 40% | 382 nM |  |  | 5% | 106% | 104% | 82% | 3130 nM | 873 nM | 
O=C(Cc1ccccc1)Nc1cccc2c(=O)cc(C(=O)O)oc12 | 26% | 8960 nM | 47% | 19% | -11% | 107% |  |  |  |  | 
COc1ccc(C(=O)Nc2cc(Cl)cc3c(=O)cc(C(=O)O)oc23)cc1 | 47% | 16.8 nM |  | 34% | -2% | 110% | 125% | 86% | 1830 nM | 28.6 nM | 
Cc1cccc(C(=O)Nc2cccc3c(=O)cc(C(=O)O)oc23)c1 | 25% | 5440 nM |  | 18% | 10% | 70% |  | 71% | 2750 nM |  | 
O=C(Nc1cc(Cl)cc2c(=O)cc(C(=O)O)oc12)c1ccccc1 | 23% | 430 nM |  | 31% | 20% | 115% |  | 65% | 2840 nM |  | 
O=C(Nc1cc(F)cc2c(=O)cc(C(=O)O)oc12)c1ccc(Cl)c(Cl)c1 | 54% | 117 nM |  | 37% | 3% | 131% | 136% | 80% | 2650 nM | 106 nM | 
O=C(Nc1cc(Br)cc2c(=O)cc(C(=O)O)oc12)c1ccccc1 | 21% | 303 nM |  | 40% | 23% | 110% |  | 75% | 2750 nM |  | 
CC(=O)Nc1cccc2c(=O)cc(C(=O)O)oc12 |  | 24100 nM | 31% | 3% | 1% | 91% |  |  |  |  | 
O=C(Nc1cc(Br)cc2c(=O)cc(C(=O)O)oc12)c1ccc2c(c1)OCO2 | 46% | 59.9 nM |  | 34% | 9% | 107% | 118% | 86% | 2050 nM | 128 nM | 
O=C(O)c1cc(=O)c2cc(F)cc(NC(=O)c3ccc(Cl)cc3Cl)c2o1 | 18% | 17 nM | 46% | 24% | -8% | 113% | 110% |  |  | 20.5 nM | 
O=C(O)c1cc(=O)c2cccc([N+](=O)[O-])c2o1 | 32% | 46300 nM | 38% | 4% | -6% | 101% |  |  |  |  | 
COc1ccc(C(=O)Nc2cc(F)cc3c(=O)cc(C(=O)O)oc23)cc1 | 34% | 112 nM |  | 30% | 7% | 123% | 113% | 78% | 1760 nM | 143 nM | 
O=C(Nc1cccc2c(=O)cc(C(=O)O)oc12)c1ccc(C(F)(F)F)cc1 | 5% | 15500 nM | 38% | 23% | 1% | 81% |  |  |  |  | 
Cc1cccc(C(=O)Nc2cc(Cl)cc3c(=O)cc(C(=O)O)oc23)c1 | 40% | 1220 nM |  | 31% | 4% | 102% |  | 92% | 2100 nM |  | 
N#Cc1ccc(C(=O)Nc2cc(Br)cc3c(=O)cc(C(=O)O)oc23)cc1 | 38% | 399 nM |  | 41% | 0% | 108% |  | 99% | 2260 nM |  | 

Compound | inhibition [1] | EC50 [2] | Activity [3] | Activity [4] | Activity [5] | Emax [6] | Emax [7] | Emax [8] | EC50 [9] | EC50 [10] | EC50 [11]
O=C(Nc1cc(Cl)cc2c(=O)cc(C(=O)O)oc12)c1ccc([N+](=O)[O-])cc1 | 14% | 1710 nM |  | 18% | 8% | 130% |  | 115% | 3140 nM |  | 
O=C(Nc1cccc2c(=O)cc(C(=O)O)oc12)c1ccc(Br)cc1 | 9% | 804 nM | 49% | 28% | 8% | 122% | 113% |  |  | 678 nM | 
Cc1cccc(C(=O)Nc2cc(Br)cc3c(=O)cc(C(=O)O)oc23)c1 | 46% | 842 nM |  | 27% | -8% | 138% | 111% | 79% | 2080 nM | 699 nM | 
O=C1N/C(=N/c2ccccc2F)S/C1=C\c1ccc(C(=O)O)cc1 |  |  |  |  |  |  |  |  | 8000 nM |  | 17000 nM
CCOC(=O)c1cc(=O)c2cc(F)cc(NC(=O)c3ccc(OC)cc3)c2o1 | 26% | 112 nM | 1% | 7% | -1% | 80% |  |  |  |  | 
O=C(O)c1cc(=O)c2cccc(NC(=O)C3CCCCC3)c2o1 | 16% | 4200 nM |  | 38% | 17% | 118% |  | 79% | 1200 nM |  | 
O=C(Nc1cccc2c(=O)cc(C(=O)O)oc12)c1ccccc1 | 24% | 4910 nM | 39% | 13% | 3% | 107% |  |  |  |  | 
O=C(Nc1cc(Br)cc2c(=O)cc(C(=O)O)oc12)c1ccc(Cl)cc1 | 40% | 25.1 nM | 47% | 27% | 12% | 115% | 130% |  |  | 40.5 nM | 
O=C(Nc1cccc2c(=O)cc(C(=O)O)oc12)c1cccc([N+](=O)[O-])c1 | 20% | 6970 nM | 32% | 26% | 12% | 112% |  |  |  |  | 
Nc1cc(Br)cc2c(=O)cc(C(=O)O)oc12 | 17% | 12600 nM | 40% | 18% | 4% | 84% |  |  |  |  | 
CCOc1ccc(C(=O)Nc2cc(Br)cc3c(=O)cc(C(=O)O)oc23)cc1 | 39% | 634 nM |  | 36% | -1% | 99% |  | 74% | 1360 nM |  | 
O=C(Nc1cc(Br)cc2c(=O)cc(C(=O)O)oc12)c1ccc(Cl)c(Cl)c1 | 47% | 15.4 nM |  | 29% | 16% | 110% | 109% | 62% | 3250 nM | 27.2 nM | 
CCC(=O)Nc1cccc2c(=O)cc(C(=O)O)oc12 | 16% | 13400 nM | 30% | 12% | 15% | 119% |  |  |  |  | 
COC(=O)CC(=O)Nc1cccc2c(=O)cc(C(=O)O)oc12 | 31% | 20200 nM |  | 15% | -4% | 87% |  | 89% | 6650 nM |  | 
O=C(O)c1cc(=O)c2cc(Br)cc(NC(=O)c3ccc(Cl)cc3Cl)c2o1 | 43% | 16.4 nM | 32% | 12% | 10% | 110% | 116% |  |  | 34.6 nM | 
CCCOc1ccccc1-c1nc2nn[nH]c2c(=O)[nH]1 [ZAPRINAST] |  |  |  |  |  |  |  |  | 61.1 nM |  | 1600 nM
